Published values of several laboratories.

With `CN(C)C(=O)Oc1cc(OC(=O)N(C)C)cc(-c2cc3ccc(O)cc3o2)c1` the Tmax was 94.8 min (male rat, plasma; oral, 5 mg/kg).
For `COc1ccc2c3c1O[C@H]1C[C@@H](OC(=O)c4ccccc4)C=C[C@@]31CCN(C)C2`, the Tmax was 4.8 min (rat, brain; intravenous, 5 mg/kg).
`Cc1ncc(C)n2nc(/C=C/c3nc(N4CCCC4)cc(N4CCOCC4)n3)nc12` has a Tmax of 162 min (male Sprague-Dawley rat, plasma; oral, 0.3 mg/kg).
With `O=C(Nc1cccnn1)N1CCN([C@@H]2CCOc3cc(C(F)(F)F)ccc32)CC1` the Tmax was 40.2 min (male Sprague-Dawley rat, plasma; oral, 1 mg/kg).
`COC(=O)C(NC(=O)c1cn(CCCCCF)c2ccccc12)C(C)(C)C` (centres unmarked) has a Tmax of 42.5 min (male Sprague-Dawley rat, plasma; subcutaneous, 50 µg/kg).
With `CCCCCCCC(=O)N[C@@H](CCCCN)C(=O)N[C@@H](CCCCN)C(=O)N[C@@H](C)C(=O)N[C@@H](CC(C)C)C(=O)N[C@@H](CCCCN)C(=O)N[C@@H](CC(C)C)C(=O)N[C@@H](C)C(=O)N[C@@H](CCCCN)C(=O)N[C@@H](CCCCN)C(=O)N1CCC[C@H]1C(=O)N[C@@H](CC(C)C)C(=O)N[C@@H](CCCCN)C(=O)N[C@@H](CC(C)C)C(=O)N[C@@H](CC(C)C)C(=O)N[C@@H](CCCCN)C(N)=O` the Tmax was 40.2 min (male Sprague-Dawley rat, blood; intravenous, 3 mg/kg, infusion).
With `CC(C)(C)[C@H](NC(=O)[C@H](CCONC(=N)N)NC(=O)Cc1ccc(CNC(=N)N)cc1)C(=O)N[C@@H](CCONC(=N)N)C(=O)NCc1ccc(C(=N)N)cc1` the Tmax was 30 min (male Sprague-Dawley rat, plasma; intraperitoneal, 2.5 mg/kg).
For `Cl.Cl.O=C(CCN1CCCCC1)c1ccc(-c2ccc(C(=O)CCN3CCCCC3)cc2)cc1`, the Tmax was 1.8 min (Sprague-Dawley rat, plasma; intravenous, 5 mg/kg).
